Experimental data reported in ChEMBL document CHEMBL3763015 (Bioorg Med Chem, 2016).
Calls of active or inactive are those of the source. The calls are words filed in the database; no cut-off is given here.

Experiments:
[1] = target: Cathepsin B (Bos taurus) (UniProt P07688); assay: Inhibition of bovine spleen cathepsin B using Z-Arg-Arg-MCA as substrate at 1 mM incubated for 10 mins
How it was run: (§1)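 10 mU enzyme preincubated 10 min at 40 °C in 50 mM MES pH 6.0 with 2 mM DTT and 0.1% Brij-35. Z-Arg-Arg-MCA and inhibitor in DMSO were then added and incubated 10 min at 40 °C. Reaction stopped with sodium monochloroacetate/acetate buffer, pH 4.3. Screening was at 1.0 mM inhibitor; IC50 runs used 1 nM to 1 mM.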

[2] = tested on: HeLa; assay: Cytotoxicity against human HeLa cells assessed as cell death at 200 uM by […]; type: cell-based
How it was run: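 HeLa cells were grown in DMEM with 5% FBS and 1% penicillin–streptomycin. 100 μl of 5000 cells/ml was seeded and held 24 h at 37 °C, 5% CO2. Compound at 200 μM, with rotenone control, was added for 24 h. WST-8/1-methoxy PMS was added for 2 h, and absorbance read at 450 nm against 630 nm. Result reported as cell death ratio.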

[3] = target: Cathepsin B (Bos taurus, UniProt P07688); assay: Inhibition of bovine spleen cathepsin B using Z-Arg-Arg-MCA as substrate incubated for 10 mins; how it was run: as §1
[4] = target: Cathepsin B (Bos taurus) (UniProt P07688); assay: Competitive inhibition of bovine spleen cathepsin B using Z-Arg-Arg-MCA as substrate incubated for 10 mins by Lineweaver-Burk plot

Compound | inhibition [1] | Activity [2] | IC50 [3] | inhibition [4]
COc1cc(/C=C/C(=O)N[C@H](COC(=O)c2ccccc2)C(=O)NC2CCCCC2)cc(OC)c1 | 22% | – | – | –
COc1cccc(/C=C/C(=O)N[C@@H](COC(=O)c2ccccc2)C(=O)NC2CCCCC2)c1 | 36% | < 20% | – | –
O=C(/C=C/c1ccccc1)N[C@@H](COC(=O)c1ccccc1)C(=O)NC1CCCCC1 | 34% | < 20% | – | –
COc1cc(/C=C/C(=O)N[C@H](COC(=O)c2ccccc2)C(=O)NC2CCCCC2)cc(OC)c1OC | 70% | – | 500 µM | –
O=C(/C=C/c1ccccc1)N[C@@H](COC(=O)CCc1ccccc1)C(=O)NC1CCCCC1 | 82% | – | – | –
COc1cc(/C=C/C(=O)N[C@@H](COC(=O)c2ccccc2)C(=O)NC2CCCCC2)cc(OC)c1 | inactive | < 20% | – | –
O=C(/C=C/c1ccc(OC(=O)c2ccccc2)cc1)N[C@H](COC(=O)c1ccccc1)C(=O)NC1CCCCC1 | 19% | – | – | –
COc1ccc(/C=C/C(=O)N[C@@H](COC(=O)c2ccccc2)C(=O)NC2CCCCC2)cc1OC | 88% | – | – | –
O=C(/C=C/c1ccccc1)N[C@H](COC(=O)c1ccccc1)C(=O)NC1CCCCC1 | inactive | – | – | –
COc1cc(/C=C/C(=O)N[C@@H](COC(=O)c2ccccc2)C(=O)NC2CCCCC2)cc(OC)c1OC | 21% | < 20% | – | –
COc1cccc(/C=C/C(=O)N[C@H](COC(=O)c2ccccc2)C(=O)NC2CCCCC2)c1 | 44% | – | – | –
O=C(/C=C/c1ccc(OC(=O)c2ccccc2)cc1)N[C@@H](COC(=O)c1ccccc1)C(=O)NC1CCCCC1 | 35% | < 20% | – | –
COc1ccccc1/C=C/C(=O)N[C@@H](COC(=O)c1ccccc1)C(=O)NC1CCCCC1 | 67% | – | 170 µM | Active
